In brackets after ≈: the same amount, converted by molar mass.
How the values were obtained:
Liver = assay: (§1) Hepatic extraction in human liver S9 fractions at 2 uM by LC-MS/MS analysis; format: ADME; details: s9, 2 µM, 2 µM
Method in brief: (§2)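 Compound at 2 μM incubated with S9 fractions at 37 °C for 90 min with NADPH and UDPGA. Quenched with aqueous acetonitrile/methanol containing internal standard and analysed by LC-MS/MS. Half-life from an exponential fit assuming first-order kinetics. Hepatic extraction predicted from half-life using the well-stirred model.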

[1] = Permeability of the compound from basolateral to apical side in human Caco2 cells at 10 uM; format: ADME, cell-based, Caco-2; details: for Papp B→A at 10 µM: Caco-2, read-out: permeability
Method in brief: (§3)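 Caco-2 permeability at 10 μM compound, measured in apical-to-basolateral and basolateral-to-apical directions.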

[2] = Permeability of the compound from apical to basolateral side in human Caco2 cells at 10 uM; format: ADME, cell-based, Caco-2; details: for Papp A→B at 10 µM: Caco-2, read-out: permeability; method in brief: as §3
[3] = Half life in hamster intestinal S9 fractions at 2 uM by LC-MS/MS analysis; format: ADME, Intestine; details: cricetinae; for t1/2: s9, 2 µM, 2 µM; for half-life at 2 µM: intestinal S9 fractions
Hepatitis C virus [4] = assay: Antiviral activity against HCV genotype 4a infected in human HuH7 cells by luciferase reporter gene assay; format: functional, cell-based, Hepacivirus hominis
Hepatitis C virus [5] = assay: Antiviral activity against HCV genotype 1b infected in human HuH7 cells by luciferase reporter gene assay; format: functional, cell-based, Hepacivirus hominis
Method in brief: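 Luciferase-reporter genotype 1b subgenomic replicon in Huh-7 cells; EC50 is concentration giving 50% inhibition. Values are averages of at least three repeats.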

Hepatitis C virus [6] = assay: Antiviral activity against HCV genotype 1a infected in human HuH7 cells by luciferase reporter gene assay; format: functional, cell-based, Hepacivirus hominis, subtype 1a
[7] = Hepatic extraction in hamster liver S9 fractions at 2 uM by LC-MS/MS analysis; format: ADME; details: cricetinae; for hepatic extraction ratio at 2 µM: liver S9 fractions, read-out: ERH; method in brief: as §2
[8] = Half life in hamster plasma at 2 uM by LC-MS/MS analysis; format: ADME, cell-free; details: cricetinae; for t1/2: 2 µM
Method in brief: (§4)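 Compound at 2 μM incubated in plasma at 37 °C for up to 4 h. Aliquots quenched with 9 volumes of acetonitrile containing internal standard, then centrifuged. Supernatant analysed by LC-MS/MS.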

Plasma [9] = assay: (§5) Half life in human plasma at 2 uM by LC-MS/MS analysis; format: ADME, cell-free; details: 2 µM; method in brief: as §4
[10] = Inhibition of human RNA polymerase-2
[11] = as §1; format: ADME; details: liver S9 fractions, read-out: ERH; method in brief: as §2
[12] = Prodrug activation in human HuH7 cells infected with HCV genotype 1b assessed as ((2R,3R,4R,5S)-5-(4-aminoimidazo[1,2-f][1,2,4]triazin-7-yl)-4-fluoro-3-hydroxy-4-methyltetrahydrofuran-2-yl)methyl tetrahydrogen triphosphate level per million cells at 10 uM after 2 hrs by LC-MS/MS analysis; format: cell-based; details: huh-7, 2 h
Method in brief: (§6)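 HCV genotype 1b replicon Huh-7 cells (DMEM with glutaMAX, 10% heat-inactivated FBS, penicillin-streptomycin, G418) grown to confluency (0.88×10^6 cells/well), exposed continuously to prodrug at 10 μM for up to 24 h; washed in ice-cold saline, extracted into 70% methanol overnight, dried, resuspended in 1 mM ammonium phosphate pH 8.5; triphosphate quantified by LC-MS/MS; LLOQ 0.137 pmol/million cells; duplicate wells, single experiment.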

[13] = Half life in human intestinal S9 fractions at 2 uM by LC-MS/MS analysis; format: ADME, Intestine; method in brief: as §2
[14] = Prodrug activation in human HuH7 cells infected with HCV genotype 1b assessed as ((2R,3R,4R,5S)-5-(4-aminoimidazo[1,2-f][1,2,4]triazin-7-yl)-4-fluoro-3-hydroxy-4-methyltetrahydrofuran-2-yl)methyl tetrahydrogen triphosphate level per million cells at 10 uM after 24 hrs by LC-MS/MS analysis; format: cell-based; details: huh-7, 24 h; method in brief: as §6
[15] = Prodrug activation in human HuH7 cells infected with HCV genotype 1b assessed as ((2R,3R,4R,5S)-5-(4-aminoimidazo[1,2-f][1,2,4]triazin-7-yl)-4-fluoro-3-hydroxy-4-methyltetrahydrofuran-2-yl)methyl tetrahydrogen triphosphate level per million cells at 10 uM after 6 hrs by LC-MS/MS analysis; format: cell-based; details: huh-7, 6 h; method in brief: as §6
[16] = as §5; format: ADME, cell-free; method in brief: as §4
Huh-7 = assay: Cytotoxicity against human HuH7 cells; format: cell-based
[17] = Inhibition of human DNA polymerase-alpha
[18] = Prodrug activation in Syrian golden hamster liver assessed as triphosphate metabolite formation at 5 mg equivalents/kg, po after 1 hr by LC-MS/MS analysis; format: ADME, organism-based, Mesocricetus auratus; details: in vivo
Method in brief: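 Golden Syrian hamsters (groups of 12) dosed orally at 5 mg-eq/kg in EtOH/PEG400/water buffered with 50 mM pH 4 citrate. Livers harvested under isoflurane at 1 h and extracted in cold KOH/EDTA/70% MeOH with Cl-ATP. Triphosphate measured by LC/MS/MS, with endogenous ATP checked for sample stability.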

Plasma [19] = assay: Stability in rat plasma at 2 uM up to 4 hrs by LC-MS/MS analysis; format: ADME, cell-free; method in brief: as §4
[20] = Solubility of the compound in pH 7.4 solution; format: physicochemical
Method in brief: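 Solubility measured at pH 7.4 using amorphous material.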

[21] = Inhibition of HCV genotype 1b wild-type NS5B RNA dependent RNA polymerase; set-up: species or system Hepatitis C virus subtype 1b
[22] = tested on: RNA-directed RNA polymerase (Hepacivirus hominis), O39930 [UNDEFINED MUTATION]; assay: Inhibition of HCV genotype 1b wild-type NS5B RNA dependent RNA polymerase S282T mutant relative to control; details: Hepatitis C virus subtype 1b
[23] = Fraction absorbed in Beagle dog at 5 mg/kg, po; format: ADME, organism-based, Canis lupus familiaris; details: in vivo, read-out: Fabs
Method in brief: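 Male beagle dogs dosed orally at 5 mg/kg. Fraction absorbed determined by portal vein sampling.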

[24] = Prodrug activation in human HuH7 cells infected with HCV genotype 1b assessed as ((2R,3R,4R,5R)-5-(4-aminoimidazo[1,2-f][1,2,4]triazin-7-yl)-5-cyano-4-fluoro-3-hydroxy-4-methyltetrahydrofuran-2-yl)methyl tetrahydrogen triphosphate level per million cells at 10 uM after 6 hrs by LC-MS/MS analysis; format: cell-based; details: huh-7, 6 h; method in brief: as §6
[25] = Prodrug activation in human HuH7 cells infected with HCV genotype 1b assessed as ((2R,3R,4R,5R)-5-(4-aminoimidazo[1,2-f][1,2,4]triazin-7-yl)-5-cyano-4-fluoro-3-hydroxy-4-methyltetrahydrofuran-2-yl)methyl tetrahydrogen triphosphate level per million cells at 10 uM after 24 hrs by LC-MS/MS analysis; format: cell-based; details: huh-7, 24 h; method in brief: as §6
[26] = Prodrug activation in human HuH7 cells infected with HCV genotype 1b assessed as ((2R,3R,4R,5R)-5-(4-aminoimidazo[1,2-f][1,2,4]triazin-7-yl)-5-cyano-4-fluoro-3-hydroxy-4-methyltetrahydrofuran-2-yl)methyl tetrahydrogen triphosphate level per million cells at 10 uM after 2 hrs by LC-MS/MS analysis; format: cell-based; details: huh-7, 2 h; method in brief: as §6
[27] = Prodrug activation in human HuH7 cells infected with HCV genotype 1b assessed as ((2R,3R,4R,5S)-5-(4-aminopyrrolo[1,2-f][1,2,4]triazin-7-yl)-4-fluoro-3-hydroxy-4-methyltetrahydrofuran-2-yl)methyl tetrahydrogen diphosphate level at 10 uM after 2 to 24 hrs by LC-MS/MS analysis; format: cell-based; details: huh-7, 10 µM
[28] = Prodrug activation in human HuH7 cells infected with HCV genotype 1b assessed as ((2R,3R,4R,5S)-5-(4-aminopyrrolo[1,2-f][1,2,4]triazin-7-yl)-4-fluoro-3-hydroxy-4-methyltetrahydrofuran-2-yl)methyl tetrahydrogen triphosphate level per million cells at 10 uM after 2 to 24 hrs by LC-MS/MS analysis; format: cell-based; details: huh-7, 10 µM; method in brief: as §6
[29] = Prodrug activation in human HuH7 cells infected with HCV genotype 1b assessed as ((2R,3R,4R,5S)-5-(4-aminopyrrolo[1,2-f][1,2,4]triazin-7-yl)-4-fluoro-3-hydroxy-4-methyltetrahydrofuran-2-yl)methyl tetrahydrogen monophosphate level at 10 uM after 2 to 24 hrs by LC-MS/MS analysis; format: cell-based; details: huh-7, 10 µM
[30] = Hepatitis C virus, genotype 4a, Huh-7
[31] = Hepatitis C virus, genotype 1b, Huh-7
[32] = Hepatitis C virus, subtype 1a, Huh-7

Compound	hepatic extraction ratio at 2 µM [11]	half-life at 2 µM [13] [h]	EC50 (Hepatitis C virus [4]; [30]) [nM]	EC50 (Hepatitis C virus [5]; [31]) [nM]	hepatic extraction ratio at 2 µM [7]	half-life at 2 µM [16] [h]	Papp B→A at 10 µM [1] [×10⁻⁶ cm/s]	liver triphosphate concentration [18] [µM]	Papp A→B at 10 µM [2] [×10⁻⁶ cm/s]	Stability (Plasma [19])	solubility [20] [µg/mL]	also measured
CC(C)OC(=O)C1(NP(=O)(OC[C@H]2O[C@@H](c3cnc4c(N)ncnn34)[C@](C)(F)[C@@H]2O)Oc2ccccc2)CCC1 (stereo in doubt; 54)												ERH (Liver): 78%; permeability ([1]; caco-2, 10 µM, 10 µM): 9.2 ×10⁻⁶ cm/s; permeability ([2]; caco-2, 10 µM, 10 µM): 1.3 ×10⁻⁶ cm/s; t1/2 [3]: 0.3 h; EC50 (Hepatitis C virus [4]): 740 nM; EC50 (Hepatitis C virus [5]): 31200 nM; EC50 (Hepatitis C virus [6]): 7300 nM; ERH ([7]; s9, 2 µM, 2 µM): 96%; t1/2 [8]: 7.17 h; t1/2 (Plasma [9]): > 13.2 h
CC[C@H](C)[C@@H]1NC(=O)CNC(=O)[C@@H]2Cc3c([nH]c4cc(O)ccc34)[S+]([O-])C[C@@H](NC(=O)CNC1=O)C(=O)N[C@@H](CC(N)=O)C(=O)N1C[C@H](O)C[C@H]1C(=O)NC([C@@H](C)[C@@H](O)CO)C(=O)N2 (some centres undefined)												IC50 [10]: 2.4 nM
CCOC(=O)[C@H](C)NP(=O)(OC[C@H]1O[C@@H](c2cnc3c(N)ncnn23)[C@](C)(F)[C@@H]1O)Oc1ccccc1 (some centres undefined)	0.83	2.23	100	580 to 590	0.76	7.57						Drug metabolism [12]: 2.4 pmol; Drug metabolism [14]: 20.5 pmol; Drug metabolism [15]: 13 pmol; half-life at 2 µM [3]: 0.4 h; EC50 (Hepatitis C virus [6]; [32]): 370 nM; half-life at 2 µM [8]: > 13.2 h; Activity (Huh-7): Non-Toxic
C[C@@]1(CO)[C@H](O)CC[C@@]2(C)[C@H]1CC[C@H]1C[C@@H]3C[C@@]12CC[C@]3(O)CO [APHIDICOLIN]												IC50 [17]: 7300 nM
CC(C)OC(=O)C(C)(C)NP(=O)(OC[C@H]1O[C@@H](c2ccc3c(N)ncnn23)[C@](C)(F)[C@@H]1O)Oc1ccccc1 (some centres undefined)	0.65	> 13.2	1100	41800	0.86	2.58	17.6	1.29	4.2	Unstable	657 (≈ 1160 µM)	half-life at 2 µM [3]: 1.77 h; EC50 (Hepatitis C virus [6]; [32]): 5000 nM; half-life at 2 µM [8]: 2.07 h
C[C@@]1(F)[C@H](O)[C@@H](COP(=O)(O)OP(=O)(O)OP(=O)(O)O)O[C@@]1(C#N)c1ccc2c(N)ncnn12 [GS-441326]				> 89000								IC50 [21]: 420 nM; fold change (FC) [22]: 6
CC(C)OC(=O)[C@H](C)N[P@@](=O)(O)OC[C@H]1O[C@@](C#N)(c2ccc3c(N)ncnn23)[C@](C)(O)[C@@H]1O							8.9	0.53	0.2	Unstable	306 (≈ 614 µM)	Fa [23]: 10%
CCOC(=O)[C@H](C)NP(=O)(OC[C@H]1O[C@@](C#N)(c2ccc3c(N)ncnn23)[C@](C)(F)[C@@H]1O)Oc1ccccc1 (some centres undefined)				3240								Drug metabolism [24]: 5.8 pmol; Drug metabolism [25]: 3.3 pmol; Drug metabolism [26]: 1.6 pmol; Activity (Huh-7): Non-Toxic
C[C@@]1(O)[C@H](O)[C@@H](COP(=O)(O)OP(=O)(O)OP(=O)(O)O)O[C@H]1c1ccc2c(N)ncnn12				> 89000								IC50 [21]: 290 nM; fold change (FC) [22]: > 30
CC(C)OC(=O)C1(NP(=O)(OC[C@H]2O[C@@H](c3cnc4c(N)ncnn34)[C@](C)(F)[C@@H]2O)Oc2ccccc2)CCC1 (stereo in doubt; 37)	0.79	> 13.2	380		0.93	8.9	9.7	1.89	2.4	Unstable	538 (≈ 930 µM)	t1/2 [3]: 0.8 h; Fa [23]: > 70%; EC50 (Hepatitis C virus [5]): 18800 nM; EC50 (Hepatitis C virus [6]): 2300 nM; t1/2 [8]: > 13.2 h
CC(C)OC(=O)[C@H](C)N[P@](=O)(OC[C@H]1O[C@@H](c2cnc3c(N)ncnn23)[C@](C)(F)[C@@H]1O)Oc1ccccc1	0.65	9.83	110	670	0.97	> 13.2	16.6	0.34	0.94	Unstable	642 (≈ 1160 µM)	half-life at 2 µM [3]: 0.183 h; EC50 (Hepatitis C virus [6]; [32]): 510 nM; half-life at 2 µM [8]: > 13.2 h
CCOC(=O)[C@H](C)NP(=O)(OC[C@H]1O[C@@H](c2ccc3c(N)ncnn23)[C@](C)(F)[C@@H]1O)Oc1ccccc1 (some centres undefined)				> 89000								Drug metabolism [27]: Metabolite_Notdetected; Drug metabolism [28]: < 0.137 pmol; Drug metabolism [29]: Metabolite_Detected

Source: ChEMBL document CHEMBL4007470, “Discovery of a 2'-fluoro-2'-C-methyl C-nucleotide HCV polymerase inhibitor and a phosphoramidate prodrug with favorable properties” (Bioorg Med Chem Lett, 2017)
